Holding throughout (type): functional, cell-based
Test [1] deals with HCT cell line. Nature of the test: Cytotoxicity against wild type p53-l- gene in human colon tumor 116 (HCT 116) cell lines was determined. The method in brief:
(§1)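 HCT 116 wild-type and isogenic p53- or p21-disrupted lines (McCoy's 5A, 10% FBS) seeded at 3.0 × 10^3/well, adhered 24 h, then treated at varying concentrations for 48 h, eight replicates, DMSO controls. Viability by MTS, absorbance 490 nm after 2–3 h, expressed as % of same-plate DMSO control; EC50 fitted from log concentration–response curve; done twice.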

The test system of test [2] is RKO. Nature of the test: Cytotoxicity against human RKO cell line. An outline of the steps:
(§2)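 RKO and RKO-E6 cells (DMEM, 10% FBS, 37 °C, 5% CO2) seeded at 5.0 × 10^3/well, adhered 24 h, then exposed to varying concentrations for 48 h, eight replicates, DMSO controls. MTS conversion read at 490 nm after 2–3 h; growth as % of same-plate DMSO control; EC50 from concentration–response curve. Assay run twice.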

For test [3], the system named is HCT cell line. Nature of the test: Cytotoxicity against wild type p21-l- gene in human colon tumor 116 (HCT 116) cell lines was determined. The method in brief: as §1
Test [4] has as its system RKO. Nature of the test: Cytotoxicity against human RKO-E6 cell line. The note with it: RKOE6. An outline of the steps:
as §2

In test [5] the test system is HCT cell line. Nature of the test: Cytotoxicity against wild type p21 gene in human colon tumor 116 (HCT 116) cell lines was determined. An outline of the steps: as §1
The test system of test [6] is HCT cell line. Nature of the test: Cytotoxicity against wild type p53 gene in human colon tumor 116 (HCT 116) cell lines was determined. An outline of the steps:
as §1

In general, EC50 refers to the midpoint of the concentration-response curve. Low values mean a more potent agent, high ones a less potent agent. As for `CCCCC/C=C\C[C@@]1(O)C=C(Cl)C(=O)[C@@H]1C[C@H](OC(C)=O)[C@H](CCCC(=O)OC)OC(C)=O`, the concentration giving a half-maximal response (EC50) turned out to be 360 nM in the test with HCT cell line [1]; 440 nM in the test with RKO [2]; 320 nM in the test on HCT cell line [3]; 470 nM in the test with RKO [4]; 330 nM in the test on HCT cell line [5]; 340 nM in the test with HCT cell line [6].
Consider `CC/C=C/C/C=C\C[C@@]1(O)C=C(Cl)C(=O)/C1=C/[C@H](OC(C)=O)[C@H](CCCC(=O)OC)OC(C)=O`, for which the EC50 is 370 nM in the test with HCT cell line [1], 300 nM with HCT cell line [3], 290 nM in the test with HCT cell line [5] and 320 nM with HCT cell line [6].
Turning to `CCCCC/C=C\C[C@@]1(O)C=C(Cl)C(=O)/C1=C/[C@H](OC(C)=O)[C@H](CCCC(=O)OC)OC(C)=O` [PUNAGLANDIN 4], the EC50 in the test with HCT cell line [1] is 350 nM; in the test on RKO [2], 310 nM; in the test on HCT cell line [3] it was 280 nM; in the test with RKO [4], 370 nM; in the test with HCT cell line [5], 340 nM; in the test on HCT cell line [6], 330 nM.
As for `CCCCC/C=C\C[C@@]1(O)C=C(Cl)C(=O)[C@@H]1[C@@H](OC(C)=O)[C@H](OC(C)=O)[C@H](CCCC(=O)OC)OC(C)=O`, the EC50 with HCT cell line [1] was 40 nM; in the test on HCT cell line [3], 40 nM; with HCT cell line [5] it was 47 nM; in the test with HCT cell line [6], 40 nM.

(Values after ChEMBL document CHEMBL1149327, “Punaglandins, chlorinated prostaglandins, function as potent Michael receptors to inhibit ubiquitin isopeptidase activity” (J Med Chem, 2004).)
